According to article PMC6792223 (Chemistry of Materials, 2019):

Experiments:
[1] = aqueous; cited from earlier work
[2] = system: Human-adipose-derived stem cells (hADSCs); assay: Live/dead assay of cells cultured on the hydrogels; format: cell-based; details: 4 days in culture, live/dead staining
In short: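 GdL-formed gels at 1:0, 4:1, 1:1, 1:4 and 0:1 PA-E3/DBS-COOH were cross-linked with 50 mM CaCl2 and PBS-washed to pH 7. hADSCs were seeded at 5000 cells/mL and cultured 4 days at 37 °C, 5% CO2, with tissue-culture plastic as reference. Stained 30 min with calcein AM (live, green) and ethidium homodimer-1 (dead, red); imaged by confocal microscopy.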

[3] = Optical appearance of the hydrogels; format: physicochemical; details: 10 mM gelator, gelation by GdL acidification overnight; visual
In short: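 Gelators at 10 mM in PBS (pH 7.4) were dissolved with 0.5 M NaOH (to pH 9), either singly or mixed at 100/0, 80/20, 50/50, 20/80 and 0/100 molar % (10 mM total). Solutions were shaken with GdL (4 mg per vial) until dissolved, then left overnight to gel.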

proteinase K = proteinase K (Parengyodontium album, UniProt P06873); assay: Hydrogel weight loss in proteinase K solution or PBS; format: in vitro ADME; details: PBS 1× without enzyme, 37 °C, 22 days
In short: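 Gels (10 mM PA-E3, 10 mM DBS-COOH, or 5 mM/5 mM mixture) formed by GdL acidification, soaked 1 h in PBS, then incubated at 37 °C in proteinase K (5 mg/mL in PBS) or PBS 1× alone; solutions renewed after each weighing at intervals up to 22 days; weight loss = (Wf – Wi)/Wi × 100 versus initial weight.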

Sequence of proteinase K (P06873 106-384, species assumed): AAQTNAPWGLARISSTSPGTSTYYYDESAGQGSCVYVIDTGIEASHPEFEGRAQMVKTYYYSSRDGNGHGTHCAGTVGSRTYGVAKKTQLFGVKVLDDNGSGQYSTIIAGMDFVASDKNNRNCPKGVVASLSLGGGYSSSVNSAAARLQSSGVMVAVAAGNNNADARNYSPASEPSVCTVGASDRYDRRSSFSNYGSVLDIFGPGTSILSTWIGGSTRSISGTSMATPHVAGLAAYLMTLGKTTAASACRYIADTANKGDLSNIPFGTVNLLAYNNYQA

Compound | pKa of the terminal carboxylic acid [1] | Live cell coverage of hydrogel ([2]; confocal imaging) | Cell viability on hydrogel compared with PA-E3 hydrogels ([2]; qualitative comparison) | Optical appearance of hydrogel (transparency) [3] | Weight ratio of hydrogel in PBS (proteinase K)
O=C(O)c1ccc([C@@H]2OC[C@@H]3O[C@H](c4ccc(C(=O)O)cc4)O[C@H]([C@H](O)CO)[C@@H]3O2)cc1 [DBS-COOH] | 4–5 | fully covered with live cells | more viable | translucent | –
CH3-(CH2)14-CONH-VVVAAAEEE-CONH2 [PA-E3] | 4–5 | – | – | optically transparent | remained constant
